Experimental data as given in ChEMBL document CHEMBL1275451, “In vitro susceptibilities of invasive isolates of Candida species: rapid increase in rates of fluconazole susceptible-dose dependent Candida glabrata isolates” (2008).
Values after ≈ are worked out from the molar mass of the structure shown.

How the values were obtained:
Assay type in all cases: functional
Nakaseomyces glabratus [1] = assay: Antifungal activity against Candida glabrata assessed as susceptible isolates after 48 hrs by CLSI method
Method in brief: (§1)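 Broth microdilution MICs were run on invasive clinical Candida isolates under CLSI M27-A2, with incubation at 35°C for 48 h before reading. Control strains were C. parapsilosis ATCC 22019 and C. krusei ATCC 6258. MICs were interpreted under the same guideline to place isolates as susceptible, susceptible-dose dependent or resistant, reported as percentage of isolates per category, with MIC range, MIC50 and MIC90.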

Candida parapsilosis [2] = assay: Antifungal activity against Candida parapsilosis assessed as susceptible isolates after 48 hrs by CLSI method; method in brief: as §1
Candida albicans [3] = assay: Antifungal activity against Candida albicans after 48 hrs by CLSI method
Candida tropicalis [4] = assay: Antifungal activity against Candida tropicalis assessed as susceptible isolates after 48 hrs by CLSI method; method in brief: as §1
Clavispora lusitaniae [5] = assay: Antifungal activity against Candida lusitaniae assessed as susceptible isolates after 48 hrs by CLSI method; method in brief: as §1
Candida parapsilosis [6] = assay: Antifungal activity against Candida parapsilosis assessed as susceptible dose-dependent isolates after 48 hrs by CLSI method; method in brief: as §1
Candida tropicalis [7] = assay: Antifungal activity against Candida tropicalis assessed as susceptible dose-dependent isolates after 48 hrs by CLSI method; method in brief: as §1
Clavispora lusitaniae [8] = assay: Antifungal activity against Candida lusitaniae assessed as resistant isolates after 48 hrs by CLSI method; method in brief: as §1
[9] = system: Meyerozyma guilliermondii; assay: Antifungal activity against Candida guilliermondii assessed as susceptible dose-dependent isolates after 48 hrs by CLSI method; method in brief: as §1
Candida parapsilosis [10] = assay: Antifungal activity against Candida parapsilosis after 48 hrs by CLSI method; conditions: Lodderomyces parapsilosis; method in brief: as §1
Candida albicans [11] = assay: Antifungal activity against Candida albicans assessed as resistant isolates after 48 hrs by CLSI method; method in brief: as §1
Candida parapsilosis [12] = assay: Antifungal activity against Candida parapsilosis assessed as resistant isolates after 48 hrs by CLSI method; method in brief: as §1
Candida albicans [13] = assay: Antifungal activity against Candida albicans assessed as susceptible dose-dependent isolates after 48 hrs by CLSI method; method in brief: as §1
Candida albicans [14] = assay: Antifungal activity against Candida albicans assessed as susceptible isolates after 48 hrs by CLSI method; method in brief: as §1
Clavispora lusitaniae [15] = assay: Antifungal activity against Candida lusitaniae after 48 hrs by CLSI method
Pichia kudriavzevii [16] = assay: Antifungal activity against Candida krusei assessed as susceptible dose-dependent isolates after 48 hrs by CLSI method; method in brief: as §1
Nakaseomyces glabratus [17] = assay: Antifungal activity against Candida glabrata assessed as susceptible dose-dependent isolates after 48 hrs by CLSI method; method in brief: as §1
Candida tropicalis [18] = assay: Antifungal activity against Candida tropicalis after 48 hrs by CLSI method; method in brief: as §1
Pichia kudriavzevii [19] = assay: Antifungal activity against Candida krusei assessed as susceptible isolates after 48 hrs by CLSI method; method in brief: as §1
Candida tropicalis [20] = assay: Antifungal activity against Candida tropicalis assessed as resistant isolates after 48 hrs by CLSI method; method in brief: as §1
Nakaseomyces glabratus [21] = assay: Antifungal activity against Candida glabrata assessed as resistant isolates after 48 hrs by CLSI method; method in brief: as §1
Nakaseomyces glabratus [22] = assay: Antifungal activity against Candida glabrata after 48 hrs by CLSI method
Pichia kudriavzevii [23] = assay: Antifungal activity against Candida krusei assessed as resistant isolates after 48 hrs by CLSI method; method in brief: as §1
Clavispora lusitaniae [24] = assay: Antifungal activity against Candida lusitaniae assessed as susceptible dose-dependent isolates after 48 hrs by CLSI method; method in brief: as §1
Pichia kudriavzevii [25] = assay: Antifungal activity against Candida krusei after 48 hrs by CLSI method
Method in brief: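 Broth microdilution MICs were run on invasive clinical Candida isolates under CLSI M27-A2, with incubation at 35°C for 48 h before reading. MICs were interpreted under the same guideline to place isolates as susceptible, susceptible-dose dependent or resistant, reported as percentage of isolates per category, with MIC range, MIC50 and MIC90.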

[26] = system: Meyerozyma guilliermondii; assay: Antifungal activity against Candida guilliermondii assessed as susceptible isolates after 48 hrs by CLSI method; method in brief: as §1
[27] = system: Meyerozyma guilliermondii; assay: Antifungal activity against Candida guilliermondii assessed as resistant isolates after 48 hrs by CLSI method; method in brief: as §1
[28] = system: Meyerozyma guilliermondii; assay: Antifungal activity against Candida guilliermondii after 48 hrs by CLSI method

For OC(Cn1cncn1)(Cn1cncn1)c1ccc(F)cc1F [FLUCONAZOLE], the Activity (Nakaseomyces glabratus [1]) was 22%, the Activity (Candida parapsilosis [2]) was 98% and the MIC (Candida albicans [3]) was 0.12 µg/mL (≈ 0.392 µM). For the same molecule, the MIC50 (Candida albicans [3]) was 0.12 µg/mL (≈ 0.392 µM), the MIC90 (Candida albicans [3]) was 0.25 µg/mL (≈ 0.816 µM) and the Activity (Candida tropicalis [4]) was 100%. The Activity (Clavispora lusitaniae [5]) was 100%, the Activity (Candida parapsilosis [6]) was 2% and the Activity (Candida tropicalis [7]) was 0%. It also gave an Activity (Clavispora lusitaniae [8]) of 0%, an Activity [9] of 9% and an MIC50 (Candida parapsilosis [10]) of 1 µg/mL (≈ 3.27 µM). For the same molecule, the MIC90 (Candida parapsilosis [10]) was 2 µg/mL (≈ 6.53 µM), the Activity (Candida albicans [11]) was 0% and the Activity (Candida parapsilosis [12]) was 0%. For the same molecule, the Activity (Candida albicans [13]) was 0%, the Activity (Candida albicans [14]) was 100% and the MIC50 (Clavispora lusitaniae [15]) was 0.25 µg/mL (≈ 0.816 µM). The MIC90 (Clavispora lusitaniae [15]) was 0.5 µg/mL (≈ 1.63 µM), the Activity (Pichia kudriavzevii [16]) was 63% and the Activity (Nakaseomyces glabratus [17]) was 73%. It also gave an MIC50 (Candida tropicalis [18]) of 1 µg/mL (≈ 3.27 µM), an MIC90 (Candida tropicalis [18]) of 2 µg/mL (≈ 6.53 µM) and an Activity (Pichia kudriavzevii [19]) of 0%. For the same molecule, the Activity (Candida tropicalis [20]) was 0%, the Activity (Nakaseomyces glabratus [21]) was 6% and the MIC50 (Nakaseomyces glabratus [22]) was 16 µg/mL (≈ 52.2 µM). It also gave an MIC90 (Nakaseomyces glabratus [22]) of 32 µg/mL (≈ 104 µM), an Activity (Pichia kudriavzevii [23]) of 38% and an Activity (Clavispora lusitaniae [24]) of 0%. It also gave an MIC50 (Pichia kudriavzevii [25]) of 32 µg/mL (≈ 104 µM), an MIC90 (Pichia kudriavzevii [25]) of 64 µg/mL (≈ 209 µM) and an Activity [26] of 88%. The Activity [27] was 3%.
C[C@@H](c1ncncc1F)[C@](O)(Cn1cncn1)c1ccc(F)cc1F [VORICONAZOLE] was tested, and the Activity (Nakaseomyces glabratus [1]) was 94%, the Activity (Candida parapsilosis [2]) was 100% and the MIC (Candida albicans [3]) was 0.015 µg/mL (≈ 0.0429 µM). The MIC50 (Candida albicans [3]) was 0.015 µg/mL (≈ 0.0429 µM), the MIC90 (Candida albicans [3]) was 0.03 µg/mL (≈ 0.0859 µM) and the Activity (Candida tropicalis [4]) was 100%. For the same molecule, the Activity (Clavispora lusitaniae [5]) was 100%, the Activity (Candida parapsilosis [6]) was 0% and the Activity (Candida tropicalis [7]) was 0%. It also gave an Activity (Clavispora lusitaniae [8]) of 0%, an Activity [9] of 3% and an MIC50 (Candida parapsilosis [10]) of 0.03 µg/mL (≈ 0.0859 µM). The MIC90 (Candida parapsilosis [10]) was 0.06 µg/mL (≈ 0.172 µM), the Activity (Candida albicans [11]) was 0% and the Activity (Candida parapsilosis [12]) was 0%. The Activity (Candida albicans [13]) was 0%, the Activity (Candida albicans [14]) was 100% and the MIC50 [28] was 0.06 µg/mL (≈ 0.172 µM). For the same molecule, the MIC90 [28] was 0.12 µg/mL (≈ 0.344 µM), the MIC (Clavispora lusitaniae [15]) was 0.015 µg/mL (≈ 0.0429 µM) and the MIC50 (Clavispora lusitaniae [15]) was 0.015 µg/mL (≈ 0.0429 µM). For the same molecule, the MIC90 (Clavispora lusitaniae [15]) was 0.015 µg/mL (≈ 0.0429 µM), the Activity (Pichia kudriavzevii [16]) was 3% and the Activity (Nakaseomyces glabratus [17]) was 2%. For the same molecule, the MIC50 (Candida tropicalis [18]) was 0.12 µg/mL (≈ 0.344 µM), the MIC90 (Candida tropicalis [18]) was 0.12 µg/mL (≈ 0.344 µM) and the Activity (Pichia kudriavzevii [19]) was 95%. The Activity (Candida tropicalis [20]) was 0%, the Activity (Nakaseomyces glabratus [21]) was 4% and the MIC50 (Nakaseomyces glabratus [22]) was 0.5 µg/mL (≈ 1.43 µM). It also gave an MIC90 (Nakaseomyces glabratus [22]) of 1 µg/mL (≈ 2.86 µM), an Activity (Pichia kudriavzevii [23]) of 3% and an Activity (Clavispora lusitaniae [24]) of 0%. For the same molecule, the MIC50 (Pichia kudriavzevii [25]) was 0.5 µg/mL (≈ 1.43 µM), the MIC90 (Pichia kudriavzevii [25]) was 0.5 µg/mL (≈ 1.43 µM) and the Activity [26] was 97%. The Activity [27] was 0%.
CCC(C)n1ncn(-c2ccc(N3CCN(c4ccc(OCC5COC(Cn6cncn6)(c6ccc(Cl)cc6Cl)O5)cc4)CC3)cc2)c1=O (stereo not drawn) [ITRACONAZOLE] showed an Activity (Nakaseomyces glabratus [1]) of 0%, an Activity (Candida parapsilosis [2]) of 78% and an MIC50 (Candida albicans [3]) of 0.03 µg/mL (≈ 0.0425 µM). The MIC90 (Candida albicans [3]) was 0.03 µg/mL (≈ 0.0425 µM), the Activity (Candida tropicalis [4]) was 65% and the Activity (Clavispora lusitaniae [5]) was 100%. It also gave an Activity (Candida parapsilosis [6]) of 22%, an Activity (Candida tropicalis [7]) of 35% and an Activity [9] of 88%. For the same molecule, the MIC50 (Candida parapsilosis [10]) was 0.06 µg/mL (≈ 0.085 µM), the MIC90 (Candida parapsilosis [10]) was 0.25 µg/mL (≈ 0.354 µM) and the Activity (Candida albicans [11]) was 0%. It also gave an Activity (Candida parapsilosis [12]) of 0%, an Activity (Candida albicans [13]) of 2% and an Activity (Candida albicans [14]) of 98%. For the same molecule, the MIC50 [28] was 0.5 µg/mL (≈ 0.709 µM), the MIC90 [28] was 0.5 µg/mL (≈ 0.709 µM) and the MIC50 (Clavispora lusitaniae [15]) was 0.06 µg/mL (≈ 0.085 µM). It also gave an MIC90 (Clavispora lusitaniae [15]) of 0.06 µg/mL (≈ 0.085 µM), an Activity (Pichia kudriavzevii [16]) of 90% and an Activity (Nakaseomyces glabratus [17]) of 37%. For the same molecule, the MIC50 (Candida tropicalis [18]) was 0.12 µg/mL (≈ 0.17 µM), the MIC90 (Candida tropicalis [18]) was 0.25 µg/mL (≈ 0.354 µM) and the Activity (Pichia kudriavzevii [19]) was 0%. For the same molecule, the Activity (Candida tropicalis [20]) was 0%, the Activity (Nakaseomyces glabratus [21]) was 63% and the MIC50 (Nakaseomyces glabratus [22]) was 1 µg/mL (≈ 1.42 µM). The MIC90 (Nakaseomyces glabratus [22]) was 1 µg/mL (≈ 1.42 µM), the Activity (Pichia kudriavzevii [23]) was 10% and the Activity (Clavispora lusitaniae [24]) was 0%. For the same molecule, the MIC50 (Pichia kudriavzevii [25]) was 0.5 µg/mL (≈ 0.709 µM), the MIC90 (Pichia kudriavzevii [25]) was 0.5 µg/mL (≈ 0.709 µM) and the Activity [26] was 6%.
Work on C[C@@H]1[C@H](O)[C@@H](C)/C=C/C=C/C=C/C=C/C=C/C=C/C=C/[C@H](O[C@@H]2O[C@H](C)[C@@H](O)[C@H](N)[C@@H]2O)C[C@@H]2O[C@](O)(C[C@@H](O)C[C@@H](O)[C@H](O)CC[C@@H](O)C[C@@H](O)CC(=O)O[C@H]1C)C[C@H](O)[C@H]2C(=O)O [AMPHOTERICIN B] yielded an Activity (Nakaseomyces glabratus [1]) of 47%, an Activity (Candida parapsilosis [2]) of 98% and an MIC (Candida albicans [3]) of 1 µg/mL (≈ 1.08 µM). The MIC50 (Candida albicans [3]) was 1 µg/mL (≈ 1.08 µM), the MIC90 (Candida albicans [3]) was 1 µg/mL (≈ 1.08 µM) and the Activity (Candida tropicalis [4]) was 98%. It also gave an Activity (Clavispora lusitaniae [5]) of 100%, an Activity (Candida albicans [14]) of 100% and an MIC50 (Clavispora lusitaniae [15]) of 1 µg/mL (≈ 1.08 µM). For the same molecule, the MIC90 (Clavispora lusitaniae [15]) was 1 µg/mL (≈ 1.08 µM), the MIC (Candida tropicalis [18]) was 0.5 µg/mL (≈ 0.541 µM) and the MIC50 (Candida tropicalis [18]) was 0.5 µg/mL (≈ 0.541 µM). It also gave an MIC90 (Candida tropicalis [18]) of 1 µg/mL (≈ 1.08 µM), an Activity (Pichia kudriavzevii [19]) of 5% and an MIC50 (Nakaseomyces glabratus [22]) of 2 µg/mL (≈ 2.16 µM). For the same molecule, the MIC90 (Nakaseomyces glabratus [22]) was 2 µg/mL (≈ 2.16 µM), the MIC50 (Pichia kudriavzevii [25]) was 2 µg/mL (≈ 2.16 µM) and the MIC90 (Pichia kudriavzevii [25]) was 2 µg/mL (≈ 2.16 µM). It also gave an Activity [26] of 97%.
